Legend:
Assay type in all cases: functional
[1] = tested on: MDA-MB-435; experiment: Cytotoxicity against human MDA-MB-435 cells
Method in brief: (§1)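 Tested in a 60-cell-line human tumor panel screen; the read-out is growth inhibition, reported as GI50 for each cell line.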

[2] = tested on: 786-0; experiment: Cytotoxicity against human 786-0 cells; method in brief: as §1
[3] = tested on: HOP-62; experiment: Cytotoxicity against human HOP62 cells; method in brief: as §1
[4] = tested on: CCRF-CEM; experiment: Cytotoxicity against human CCRF-CEM cells
[5] = tested on: RXF 393; experiment: Cytotoxicity against human RXF393 cells; method in brief: as §1
[6] = tested on: LOX IMVI; experiment: Cytotoxicity against human LOXIMVI cells; method in brief: as §1
[7] = Cytotoxicity against human HCT15 cells; method in brief: as §1
[8] = tested on: CAKI-1; experiment: Cytotoxicity against human Caki1 cells; method in brief: as §1
[9] = tested on: SF-295; experiment: Cytotoxicity against human SF295 cells; method in brief: as §1
[10] = tested on: IGROV-1; experiment: Cytotoxicity against human IGROV1 cells; method in brief: as §1
[11] = Cytotoxicity against human NCI-ADR-RES cells; method in brief: as §1
[12] = tested on: TK-10; experiment: Cytotoxicity against human TK10 cells
Method in brief: (§2)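 Cell line run as part of the 60-cell-line screening panel; growth inhibition was reported as a GI50 for each line.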

[13] = tested on: M14; experiment: Cytotoxicity against human M14 cells; method in brief: as §1
[14] = tested on: HT-29; experiment: Cytotoxicity against human HT-29 cells; method in brief: as §1
[15] = Cytotoxicity against human UO31 cells; method in brief: as §2
[16] = tested on: HCC 2998; experiment: Cytotoxicity against human HCC2998 cells; method in brief: as §1
[17] = tested on: SK-OV-3; experiment: Cytotoxicity against human SKOV3 cells; method in brief: as §1
[18] = tested on: A498; experiment: Cytotoxicity against human A498 cells; method in brief: as §1
[19] = tested on: NCI-H322M; experiment: Cytotoxicity against human NCI-H322M cells; method in brief: as §1
[20] = tested on: KM12; experiment: Cytotoxicity against human KM12 cells; method in brief: as §1
[21] = tested on: K562; experiment: Cytotoxicity against human K562 cells; method in brief: as §1
[22] = tested on: SNB-75; experiment: Cytotoxicity against human SNB75 cells; method in brief: as §2
[23] = tested on: NCI-H23; experiment: Cytotoxicity against human NCI-H23 cells; method in brief: as §1
[24] = tested on: BT-549; experiment: Cytotoxicity against human BT549 cells; method in brief: as §1
[25] = tested on: SF-268; experiment: Cytotoxicity against human SF268 cells; method in brief: as §1
[26] = tested on: SR; experiment: Cytotoxicity against human SR cells; method in brief: as §2
[27] = tested on: A549; experiment: Cytotoxicity against human A549 cells; method in brief: as §1
[28] = Cytotoxicity against human UACC62 cells; method in brief: as §2
[29] = tested on: MDA-MB-231; experiment: Cytotoxicity against human MDA-MB-231 cells; method in brief: as §1
[30] = tested on: SN12C; experiment: Cytotoxicity against human SN12C cells; method in brief: as §1
[31] = tested on: ACHN; experiment: Cytotoxicity against human ACHN cells; method in brief: as §1
[32] = tested on: DU-145; experiment: Cytotoxicity against human DU145 cells; method in brief: as §1
[33] = tested on: MDA-MB-468; experiment: Cytotoxicity against human MDA-MB-468 cells; method in brief: as §1
[34] = tested on: HL-60(TB); experiment: Cytotoxicity against human HL-60(TB) cells
Method in brief: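 Tested within the NCI 60-cell-line screen, with GI50 as the read-out. Values are the average of two independent experiments. The lowest concentration tested was 10 nM.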

[35] = Cytotoxicity against human OVCAR8 cells; method in brief: as §1
[36] = tested on: SNB-19; experiment: Cytotoxicity against human SNB19 cells; method in brief: as §1
[37] = Cytotoxicity against human OVCAR4 cells; method in brief: as §1
[38] = tested on: HCT-116; experiment: Cytotoxicity against human HCT116 cells; method in brief: as §1
[39] = tested on: SK-MEL-2; experiment: Cytotoxicity against human SK-MEL-2 cells; method in brief: as §1
[40] = tested on: NCI-H226; experiment: Cytotoxicity against human NCI-H226 cells; method in brief: as §1
[41] = tested on: SF-539; experiment: Cytotoxicity against human SF539 cells; method in brief: as §1
[42] = tested on: COLO 205; experiment: Cytotoxicity against human COLO205 cells; method in brief: as §1
[43] = Cytotoxicity against human UACC257 cells; method in brief: as §2
[44] = read-out: pLC50 (the source's name) (converted)

COc1cc(/C=C/c2cc(O)c3cc(CC=C(C)C)[nH]c3c2)cc2c1O[C@]1(C)CC[C@@H](O)C(C)(C)[C@H]1C2
GI50 [1]: 3.8 µM | CC50 [1, 44]: > 100 µM | TGI ([1]; read-out: pTGI (converted)): > 100 µM | GI50 [2]: 0.363 µM | LC50 (concentration killing 50% of cells) [2]: > 100 µM | TGI ([2]; read-out: pTGI (converted)): 11 µM | GI50 [3]: 0.832 µM | CC50 [3, 44]: > 100 µM | TGI ([3]; read-out: pTGI (converted)): 46.8 µM | GI50 [4]: 0.741 µM | CC50 [4, 44]: > 100 µM | TGI ([4]; read-out: pTGI (converted)): > 100 µM | GI50 [5]: 0.0832 µM | LC50 [5]: 11.2 µM | TGI ([5]; read-out: pTGI (converted)): 0.447 µM | GI50 [6]: 2.82 µM | CC50 [6, 44]: > 100 µM | TGI ([6]; read-out: pTGI (converted)): 75.9 µM | GI50 ([7]; HCT-15): 1.45 µM | CC50 ([7]; HCT-15, read-out: pLC50 (the source's name) (converted)): > 100 µM | TGI ([7]; HCT-15, read-out: pTGI (converted)): 17.4 µM | GI50 [8]: 4.07 µM | LC50 [8]: > 100 µM | TGI ([8]; read-out: pTGI (converted)): 93.3 µM | GI50 ([9]; read-out: GI50): 0.29 µM | GI50 ([9]; read-out: pGI50 (converted)): 0.288 µM | CC50 [9, 44]: 51.3 µM | TGI ([9]; read-out: pTGI (converted)): 1.51 µM | GI50 [10]: 5.01 µM | CC50 [10, 44]: > 100 µM | TGI ([10]; read-out: pTGI (converted)): > 100 µM | GI50 [11]: 64.6 µM | CC50 [11, 44]: > 100 µM | TGI ([11]; read-out: pTGI (converted)): > 100 µM | GI50 [12]: 19.1 µM | LC50 [12]: > 100 µM | TGI ([12]; read-out: pTGI (converted)): > 100 µM | GI50 [13]: 1.66 µM | CC50 [13, 44]: 63.1 µM | TGI ([13]; read-out: pTGI (converted)): 9.33 µM | GI50 [14]: 2.63 µM | CC50 [14, 44]: 79.4 µM | TGI ([14]; read-out: pTGI (converted)): 18.6 µM | GI50 ([15]; UO-31): 0.479 µM | LC50 ([15]; UO-31): > 100 µM | TGI ([15]; UO-31, read-out: pTGI (converted)): 5.89 µM | GI50 [16]: 9.55 µM | CC50 [16, 44]: > 100 µM | TGI ([16]; read-out: pTGI (converted)): > 100 µM | GI50 [17]: 3.39 µM | LC50 [17]: > 100 µM | TGI ([17]; read-out: pTGI (converted)): > 100 µM | GI50 [18]: 1.02 µM | CC50 [18, 44]: > 100 µM | TGI ([18]; read-out: pTGI (converted)): 22.9 µM | GI50 [19]: 32.4 µM | CC50 [19, 44]: > 100 µM | TGI ([19]; read-out: pTGI (converted)): > 100 µM | GI50 [20]: 2.04 µM | CC50 [20, 44]: 74.1 µM | TGI ([20]; read-out: pTGI (converted)): 10.5 µM | GI50 [21]: 2.04 µM | CC50 [21, 44]: > 100 µM | TGI ([21]; read-out: pTGI (converted)): > 100 µM | GI50 [22]: 0.49 µM | CC50 [22, 44]: > 100 µM | TGI ([22]; read-out: pTGI (converted)): > 100 µM | GI50 [23]: 6.31 µM | CC50 [23, 44]: > 100 µM | TGI ([23]; read-out: pTGI (converted)): > 100 µM | GI50 [24]: 3.72 µM | CC50 [24, 44]: > 100 µM | TGI ([24]; read-out: pTGI (converted)): 50.1 µM | GI50 [25]: 4.27 µM | CC50 [25, 44]: > 100 µM | TGI ([25]; read-out: pTGI (converted)): > 100 µM | GI50 [26]: 0.759 µM | CC50 [26, 44]: > 100 µM | TGI ([26]; read-out: pTGI (converted)): > 100 µM | GI50 [27]: 6.31 µM | CC50 [27, 44]: > 100 µM | TGI ([27]; read-out: pTGI (converted)): > 100 µM | GI50 ([28]; UACC-62): 0.955 µM | CC50 ([28]; UACC-62, read-out: pLC50 (the source's name) (converted)): > 100 µM | TGI ([28]; UACC-62, read-out: pTGI (converted)): 7.59 µM | GI50 [29]: 2.69 µM | LC50 [29]: > 100 µM | TGI ([29]; read-out: pTGI (converted)): 63.1 µM | GI50 [30]: 58.9 µM | LC50 [30]: > 100 µM | TGI ([30]; read-out: pTGI (converted)): > 100 µM | GI50 [31]: 7.08 µM | LC50 (concentration killing 50% of cells) [31]: > 100 µM | TGI ([31]; read-out: pTGI (converted)): > 100 µM | GI50 [32]: 8.13 µM | LC50 (50% lethal concentration) [32]: > 100 µM | TGI ([32]; read-out: pTGI (converted)): > 100 µM | GI50 [33]: 3.02 µM | LC50 [33]: > 100 µM | TGI ([33]; read-out: pTGI (converted)): 26.9 µM | GI50 [34]: 18.6 µM | CC50 [34, 44]: > 100 µM | TGI ([34]; read-out: pTGI (converted)): > 100 µM | GI50 ([35]; OVCAR-8): > 100 µM | CC50 ([35]; OVCAR-8, read-out: pLC50 (the source's name) (converted)): > 100 µM | TGI ([35]; OVCAR-8, read-out: pTGI (converted)): > 100 µM | GI50 [36]: 2.63 µM | CC50 [36, 44]: > 100 µM | TGI ([36]; read-out: pTGI (converted)): > 100 µM | GI50 ([37]; OVCAR-4): 28.8 µM | CC50 ([37]; OVCAR-4, read-out: pLC50 (the source's name) (converted)): > 100 µM | TGI ([37]; OVCAR-4, read-out: pTGI (converted)): > 100 µM | GI50 [38]: 2.34 µM | CC50 [38, 44]: > 100 µM | TGI ([38]; read-out: pTGI (converted)): > 100 µM | GI50 [39]: 1.95 µM | CC50 [39, 44]: > 100 µM | TGI ([39]; read-out: pTGI (converted)): > 100 µM | GI50 [40]: 57.5 µM | CC50 [40, 44]: > 100 µM | TGI ([40]; read-out: pTGI (converted)): > 100 µM | GI50 [41]: 0.324 µM | CC50 [41, 44]: 83.2 µM | TGI ([41]; read-out: pTGI (converted)): 2.75 µM | GI50 [42]: 2.75 µM | CC50 [42, 44]: 22.4 µM | TGI ([42]; read-out: pTGI (converted)): 8.32 µM | GI50 ([43]; UACC-257): 12 µM | CC50 ([43]; UACC-257, read-out: pLC50 (the source's name) (converted)): > 100 µM | TGI ([43]; UACC-257, read-out: pTGI (converted)): 81.3 µM

Reference: ChEMBL document CHEMBL3232844, “Synthesis and structure activity relationships of schweinfurthin indoles” (2014)
